Only some compounds are listed: those with a hit (about 4.6% of all), similar ones and a draw of the others.
UCH37 inh = human UCH37 deubiquitinating enzyme inhibition. purified proteasome/UCH37, Ub-AMC cleavage fluorescence. inhibition, % (concentration not given with the values). actives 0.33% (n = 330,000);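 active = mean inhibition over replicate wells above about 20%, limit read from the data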;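 note: 0% = compound-free wells with enzyme and 100% = wells lacking proteasome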
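Reagent: Ub-AMC substrate; assay system: Proteasome-associated human UCH37 deubiquitinase; controls: no-proteasome and no-compound wells; read-out: % inhibition of Ub-AMC cleavage fluorescence; timing: 30 min preincubation with enzyme, 25 min cleavage at room temperature; signal: AMC fluorescence from Ub-AMC cleavage, excitation 355 nm, emission 460 nm; buffer or medium: Tris-HCl pH 7.4 plus ovalbumin, ATP-MgCl2, DTT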
HDAC3 inhib = human HDAC3 inhibition; inhibition, % at 8.3 µM; actives 0.15% (n = 320,000); AID 2718; recombinant HDAC3, fluorogenic peptide/trypsin coupled, fluorescence; in the data active = inhibition above about 26%, passing the limit was not always enough
FAS-TE inh = blocks the thioesterase domain of human fatty acid synthase. P49327. recombinant FAS-TE, OMFH fluorogenic substrate, fluorescence endpoint. inhibition, % at 15 µM. actives 0.67% (n = 360,000). AID 602261;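 active = compounds whose normalised, plate-corrected inhibition of enzyme fluorescence in the single-dose primary screen is 50% or more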;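 note: 0% = DMSO with enzyme and 100% = substrate without enzyme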
M18AAP inhibitor = blocks P. falciparum M18 aspartyl aminopeptidase | recombinant PfM18AAP, H-Glu-NHMec fluorogenic cleavage | inhibition, % at 7.35 µM | actives 1.2% (n = 290,000) | AID 1822;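 active = inhibition above the campaign mean inhibition over all tested compounds plus 3 SD, cut at about 28% in these data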;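 note: 0% = plate median of test compound wells and 100% = 2 mM ZnCl2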
ALR H2O2 inh = blocks human ALR sulfhydryl oxidase activity | inhibition, % (test concentration not listed) | P55789 | purified ALR, DTT oxidation, H2O2 HRP-luminol luminescence | AID 485317 | actives 3.8% (n = 290,000);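 active = mean replicate inhibition above about 79%, with every replicate also reaching it, limit read from the data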
Target sequence (P55789 whole entry, looked up): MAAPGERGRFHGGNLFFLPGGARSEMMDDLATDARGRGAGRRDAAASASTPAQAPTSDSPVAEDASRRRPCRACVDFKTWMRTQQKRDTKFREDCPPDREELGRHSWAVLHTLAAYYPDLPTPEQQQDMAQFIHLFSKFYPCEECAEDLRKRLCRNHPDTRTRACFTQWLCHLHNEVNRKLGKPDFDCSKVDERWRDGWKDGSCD
Rtt109 HAT inh = C. albicans Rtt109 histone acetyltransferase inhibition. actives 0.16% (n = 330,000). AID 540336. purified Rtt109/Vps75, ThioGlo CoA-SH fluorescence, 4 h. Q5AAJ8. inhibition, % at 34.9 µM;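 active = inhibition of at least 50% in every replicate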
FAS-TE conf = confirmation of human fatty acid synthase thioesterase inhibitors; shares compounds with FAS-TE inh; recombinant FAS-TE, OMFH fluorogenic substrate, fluorescence; inhibition, % at 15 µM; actives 45% (n = 2,300); AID 624325;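 active = compounds inhibiting the enzyme by at least 50% at 15 µM in any one of the replicates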;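 note: 0% = enzyme with DMSO only and 100% = wells lacking enzyme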
* = called active by the depositor; x = not tested or not shown.

SMILES	UCH37 inh	HDAC3 inhib	FAS-TE inh	M18AAP inhibitor	ALR H2O2 inh	Rtt109 HAT inh	FAS-TE conf
O=c1c2ccccc2nc(NN=Cc2ccccc2)n1O	6	x	x	x	x	x	x
COc1cc(C=NN2CCOCC2)ccc1OCc1ccc(Cl)cc1	1	x	x	x	x	x	x
O=C1OCCN1C(=O)[C@H]1[C@H](c2ccccc2)C(c2cccc(Cl)c2)=NN1c1ccccc1	-373	x	56*	x	x	-3	18
COc1ccc(-c2cc(-c3ccc(O)cc3)nc(N)c2C#N)cc1	-216	-23	57*	1	55	4	34
O=C1C(Nc2ccc(O)cc2)=C/C(=N/S(=O)(=O)c2cccs2)c2ccccc21	x	x	35	4	x	-11	x
Cc1cc(C)cc(OCc2ccc(C(=O)O)o2)c1	5	4	-6	0	18	3	x
CCOC1=C2CN(S(=O)(=O)c3ccc(C)cc3)[C@@H](c3cccc4ccccc34)C[C@H]2[C@H]2C(=O)N(c3ccccc3)C(=O)[C@H]2C1	x	x	88*	x	x	x	6
CC(=NNC(=O)CCc1ccccc1)c1ccc(Br)cc1	4	x	x	x	x	x	x
CCOC1=C2CN(S(=O)(=O)c3ccc(C)cc3)[C@H](c3cccc4ccccc34)C[C@H]2C(C#N)(C#N)C(C#N)(C#N)C1	x	x	63*	x	x	x	30
COc1cccc(-c2c(C(=O)NN=C(C)c3ccco3)nnn2-c2nonc2N)c1	-5	x	x	x	x	x	x
Fc1cnc(N2CCOCC2)nc1N1CCOCC1	-1	2	-8	-3	-16	-6	x
COc1cccc(C=NN2CCN(Cc3ccccc3)CC2)c1O	5	x	x	x	x	x	x
Cc1ccc(Cn2c(SCC(=O)N3CC(=O)Nc4ccccc43)nc3ccccc3c2=O)cc1	1	9	53*	-11	0	2	23
Cc1ccc(NC(=O)CCC(=O)NN=Cc2ccc(O)cc2O)cc1	-8	x	x	x	x	x	x
COC(=O)N1C(=O)[C@](c2ccccc2)(C2CCCC2)N1C(=O)OC	0	3	80*	-1	41	10	90*
O=C(CCC1N=C2c3ccccc3N=C(SCc3cccc(Cl)c3)N2C1=O)NCc1ccco1 (stereo unspecified)	-8	6	20	0	1	-18	x
CN(Cc1ccccc1)C(=O)c1ccc(NC(=O)Cc2ccc(NC(=O)C3CCCN(S(=O)(=O)c4cccc([N+](=O)[O-])c4)C3)cc2)cc1 (stereo unspecified)	5	x	59*	x	x	-8	5
Cc1nc2ccccc2cc1C(=O)NN=Cc1cccc([N+](=O)[O-])c1	0	x	x	x	x	x	x
O=C1C2ON(c3ccccc3)C(c3cccnc3)C2C(=O)N1c1ccc(Cl)c(Cl)c1 (stereo unspecified)	-2	-3	60*	-5	-9	4	60*
O=S(=O)(Nc1cccc(-c2ccc(N3CCCCCC3)nn2)c1)c1ccc(F)cc1	2	3	62*	-3	-2	2	11
COc1ccc(CNC(=O)/C=C/c2cc([N+](=O)[O-])ccc2OC(F)F)cc1OC	4	-1	75*	-4	-5	2	78*
O=C(COc1ncnc2c(Cl)cc(Cl)cc12)Nc1cc([N+](=O)[O-])ccc1Cl	2	-1	52*	-9	x	6	43
COc1ccc2c(c1)C(=O)N1[C@H]3c4cc(Br)ccc4OC[C@@H]3[C@H](c3ccccc3)[C@]1(C)C(=O)N2	0	4	78*	x	-4	10	41*
Cc1cccc(NC(=O)C23CCC(C)(C(=NO)C2)C3(C)C)c1 (stereo unspecified)	6	x	x	x	x	x	x
Cc1ccnc(SCC(=O)Nc2sccc2C#N)n1	0	1	-5	-5	-4	-3	x
COc1ccc(C=NNc2nnc(C)n2N)cc1OC	7	x	x	x	x	x	x
O=C(Nc1ccccc1)C1=C(c2ccccc2)S(=O)(=O)CCS1(=O)=O	-1	x	80*	-33	x	2	37
CNC(=S)NN=Cc1cc(Br)cc(Br)c1O	-68	x	x	x	x	x	x
NC(=NN=Cc1ccc([N+](=O)[O-])cc1)c1nonc1N	2	x	x	x	x	x	x
Cc1cc(C(=O)O)ccc1N/C=C1\CCCC(C)C1=O (stereo unspecified)	2	5	-7	5	44	14	x

From PubChem BioAssay
